The values below come from ChEMBL document CHEMBL3425440, “ent-Kaurane Diterpenoids from Chinese Liverworts and Their Antitumor Activities through Michael Addition As Detected in Situ by a Fluorescence Probe” (J Med Chem, 2015).

Activity calls are given as the source filed them. No cut-off for these calls is given here.

The first series relates to K562. The experiment in a line: Cytotoxicity against human K562 cells assessed as cell viability after 24 hrs by MTT assay. Format: functional, cell-based. Particulars: K562, 24 h. Put shortly:
(§1)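 Cells grown to about 50−70% confluence at 37 °C, 5% CO2, then exposed to compounds 24 h (DMSO vehicle control, cisplatin positive control). MTT (5 mg/mL stock) added for 4 h, formazan dissolved in DMSO, absorbance read at 570 nm. IC50 derived from percent viability; at least three independent experiments, mean ± SD.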
With `C=C1C(=O)[C@@]23CC[C@H]4[C@@](C)(CCC[C@@]4(C)C(=O)OCCN4CCN(C)CC4)[C@@H]2CC[C@]1(O)C3`, the IC50 is 4.1 µM.
The same measure, in the same setting: with `C=C1[C@@H]2CC(=O)[C@H]3[C@]4(C)CCCC(C)(C)[C@H]4C[C@@H](O)[C@]3(C2)[C@@H]1O` the figure was > 50 µM; with `C=C1C(=O)[C@@]23CC[C@H]4[C@@](C)(CCC[C@@]4(C)C(=O)O)[C@@H]2CC[C@]1(O)C3`, 9.9 µM.

The subject of another series is MDA-MB-231. The experiment in a line: Cytotoxicity against human MDA-MB-231 cells assessed as cell viability after 24 hrs by MTT assay. It is filed as functional, cell-based. The note with it: MDA-MB-231, 24 h. In short, it runs like this: as §1
On to `C=C1C(=O)[C@@]23CC[C@H]4[C@@](C)(CCC[C@@]4(C)C(=O)OCCN4CCN(C)CC4)[C@@H]2CC[C@]1(O)C3`, for which the IC50 was 27.5 µM.
Consider `C=C1[C@@H]2CC(=O)[C@H]3[C@]4(C)CCCC(C)(C)[C@H]4C[C@@H](O)[C@]3(C2)[C@@H]1O`, for which the 50% inhibitory concentration (IC50) is > 50 µM.
Consider `C=C1C(=O)[C@@]23CC[C@H]4[C@@](C)(CCC[C@@]4(C)C(=O)O)[C@@H]2CC[C@]1(O)C3`, for which the IC50 was 37.2 µM.

Another series concerns PC-3. The series can be described thus: Induction of apoptosis in human PC3 cells assessed as appearance of swelled/fused lysosomes at 8 uM after 2 hrs by LysoTracker Red and Hoechst 33342 staining-based confocal microscopic analysis. Format: functional, cell-based.
Details: not given
In short, it runs like this:
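PC3 cells given 8 μM compound for 2 h, then stained 30 min at 37 °C with 100 ng/mL LysoTracker Red and 10 μg/mL Hoechst 33342. Washed in PBS and imaged by confocal microscopy to assess lysosome swelling or fusion.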
`C=C1C(=O)[C@@]23CC[C@H]4[C@@](C)(CCC[C@@]4(C)C(=O)OCCN4CCN(C)CC4)[C@@H]2CC[C@]1(O)C3`: the outcome was Active.

Test system in the next series: not listed separately
The series can be described thus: Cytotoxicity against human RWPE1 cells assessed as cell viability after 24 hrs by MTT assay. It is filed as cell-based. The note with it: RWPE-1, 24 h. Put shortly: as §1
On to `C=C1C(=O)[C@@]23CC[C@H]4[C@@](C)(CCC[C@@]4(C)C(=O)OCCN4CCN(C)CC4)[C@@H]2CC[C@]1(O)C3`, for which the IC50 came to 29.3 µM.
On the same count and under the same terms, under `C=C1[C@@H]2CC(=O)[C@H]3[C@]4(C)CCCC(C)(C)[C@H]4C[C@@H](O)[C@]3(C2)[C@@H]1O` stands > 50 µM.
For the compound `C=C1C(=O)[C@@]23CC[C@H]4[C@@](C)(CCC[C@@]4(C)C(=O)O)[C@@H]2CC[C@]1(O)C3`, the IC50 is 27 µM.

Test system in the next series: not listed separately
The experiment in a line: Cytotoxicity against human A172 cells assessed as cell viability after 24 hrs by MTT assay. Particulars: A 172, 24 h. Format: functional, cell-based. In short, it runs like this: as §1
As to `C=C1[C@@H]2CC(=O)[C@H]3[C@]4(C)CCCC(C)(C)[C@H]4C[C@@H](O)[C@]3(C2)[C@@H]1O`, the IC50 was > 50 µM.

Test system in another series: not listed separately
The experiment in a line: Cytotoxicity against human SKOV3 cells assessed as cell viability after 24 hrs by MTT assay. Format: functional, cell-based. Particulars: SK-OV-3, 24 h. In short, it runs like this: as §1
`C=C1[C@@H]2CC(=O)[C@H]3[C@]4(C)CCCC(C)(C)[C@H]4C[C@@H](O)[C@]3(C2)[C@@H]1O`: the IC50 is > 50 µM.

The next series concerns PC-3. The experiment in a line: Induction of apoptosis in human PC3 cells assessed as cathepsin B release from lysosome to cytosol at 8 uM measured over 48 hrs by Western blot analysis. Format: functional, cell-based.
Details: not given
Put shortly: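 PC3 cells treated with 8 μM compound for the indicated times, lysed in RIPA buffer with protease inhibitors, protein quantified by BCA. Run on 12% SDS-PAGE, transferred to nitrocellulose, blocked in 5% milk/TBST. Probed overnight at 4 °C for cathepsin B with GAPDH loading control; ECL detection.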
Consider `C=C1C(=O)[C@@]23CC[C@H]4[C@@](C)(CCC[C@@]4(C)C(=O)OCCN4CCN(C)CC4)[C@@H]2CC[C@]1(O)C3`, for which the result was Active.

Test system in a further series: not listed separately
The experiment in a line: Cytotoxicity against human PC3 cells assessed as cell viability after 24 hrs by MTT assay. Format: functional, cell-based. The note with it: PC-3, 24 h. In short, it runs like this: as §1
Take `C=C1C(=O)[C@@]23CC[C@H]4[C@@](C)(CCC[C@@]4(C)C(=O)OCCN4CCN(C)CC4)[C@@H]2CC[C@]1(O)C3`: the IC50 was 8.2 µM.
The same measure, in the same setting: under `C=C1[C@@H]2CC(=O)[C@H]3[C@]4(C)CCCC(C)(C)[C@H]4C[C@@H](O)[C@]3(C2)[C@@H]1O` stands > 50 µM; under `C=C1C(=O)[C@@]23CC[C@H]4[C@@](C)(CCC[C@@]4(C)C(=O)O)[C@@H]2CC[C@]1(O)C3`, 30.1 µM.

A further series relates to LNCaP. The experiment in a line: Cytotoxicity against human LNCAP cells assessed as cell viability after 24 hrs by MTT assay. Format: functional, cell-based.
Details: not given
Put shortly: as §1
As for `C=C1[C@@H]2CC(=O)[C@H]3[C@]4(C)CCCC(C)(C)[C@H]4C[C@@H](O)[C@]3(C2)[C@@H]1O`, the IC50 was > 50 µM.

A further series relates to LoVo. The series can be described thus: Cytotoxicity against human LoVo cells assessed as cell viability after 24 hrs by MTT assay.
Details: not given
It is filed as functional, cell-based. In short, it runs like this: as §1
Consider `C=C1[C@@H]2CC(=O)[C@H]3[C@]4(C)CCCC(C)(C)[C@H]4C[C@@H](O)[C@]3(C2)[C@@H]1O`, for which the half-maximal inhibitory concentration (IC50) is > 50 µM.

Test system in a further series: not listed separately
The experiment in a line: Cytotoxicity against human T24 cells assessed as cell viability after 24 hrs by MTT assay. Format: functional, cell-based. Particulars: T-24, 24 h. In short, it runs like this: as §1
Take `C=C1[C@@H]2CC(=O)[C@H]3[C@]4(C)CCCC(C)(C)[C@H]4C[C@@H](O)[C@]3(C2)[C@@H]1O`: the IC50 was > 50 µM.

Test system in another series: not listed separately
The experiment in a line: Drug uptake in lysosome of human PC3 cells at 8 uM preincubated for 4 hrs followed by fluorescence probe addition measured after 1 hr by 3-azido-7-(diethylamino)-2H-chromen-2-one fluorescence probe-based confocal microscopic analysis. The note with it: pc-3, 1 h. Format: ADME, cell-based. In short, it runs like this: (§2)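 PC3 cells on glass coverslips treated with compound for 4 h (5 μM NEM as thiol-scavenger control), fixed in cold methanol/acetone (1:1) for 5 min. Stained with 30 μM azidocoumarin probe, which fluoresces on reaction with thiols, for 1 h at room temperature in the dark. Mean cellular fluorescence quantified by confocal microscopy; mean ± SD.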
Consider `C=C1C(=O)[C@@]23CC[C@H]4[C@@](C)(CCC[C@@]4(C)C(=O)OCCN4CCN(C)CC4)[C@@H]2CC[C@]1(O)C3`, for which the Drug uptake entry was “Active”.

In another series the test system is DU-145. The experiment in a line: Cytotoxicity against human DU145 cells assessed as cell viability after 24 hrs by MTT assay. Format: functional, cell-based. The note with it: DU-145, 24 h. Put shortly:
as §1
Consider `C=C1C(=O)[C@@]23CC[C@H]4[C@@](C)(CCC[C@@]4(C)C(=O)OCCN4CCN(C)CC4)[C@@H]2CC[C@]1(O)C3`, for which the IC50 was found to be 14.9 µM.
Same read-out and setting: with `C=C1[C@@H]2CC(=O)[C@H]3[C@]4(C)CCCC(C)(C)[C@H]4C[C@@H](O)[C@]3(C2)[C@@H]1O` the figure was > 50 µM; with `C=C1C(=O)[C@@]23CC[C@H]4[C@@](C)(CCC[C@@]4(C)C(=O)O)[C@@H]2CC[C@]1(O)C3`, 48.5 µM.

The subject of another series is PC-3. The series can be described thus: Reduction in glutathione level in human PC3 cells at 5 uM preincubated for 4 hrs followed by fluorescence probe addition measured after 1 hr by 3-azido-7-(diethylamino)-2H-chromen-2-one fluorescence probe-based confocal microscopic analysis. Format: functional, cell-based.
Details: not given
Put shortly: as §2
`C=C1C(=O)[C@@]23CC[C@H]4[C@@](C)(CCC[C@@]4(C)C(=O)O)[C@@H]2CC[C@]1(O)C3`: the outcome was Active.

Test system in a further series: not listed separately
The experiment in a line: Cytotoxicity against human SH-SY5Y cells assessed as cell viability after 24 hrs by MTT assay. Format: functional, cell-based.
Details: not given
In short, it runs like this:
as §1
Regarding `C=C1[C@@H]2CC(=O)[C@H]3[C@]4(C)CCCC(C)(C)[C@H]4C[C@@H](O)[C@]3(C2)[C@@H]1O`, the IC50 was > 50 µM.

A further series concerns NCI-H1299. The series can be described thus: Cytotoxicity against human NCI-H1299 cells assessed as cell viability after 24 hrs by MTT assay. It is filed as functional, cell-based. Particulars: NCI-H1299, 24 h. In short, it runs like this:
as §1
In the case of `C=C1C(=O)[C@@]23CC[C@H]4[C@@](C)(CCC[C@@]4(C)C(=O)OCCN4CCN(C)CC4)[C@@H]2CC[C@]1(O)C3`, the IC50 was 10.9 µM.
Same read-out and setting: with `C=C1[C@@H]2CC(=O)[C@H]3[C@]4(C)CCCC(C)(C)[C@H]4C[C@@H](O)[C@]3(C2)[C@@H]1O` the figure was > 50 µM; with `C=C1C(=O)[C@@]23CC[C@H]4[C@@](C)(CCC[C@@]4(C)C(=O)O)[C@@H]2CC[C@]1(O)C3`, 32.8 µM.

Test system in the next series: not listed separately
The experiment in a line: Cytotoxicity against human Saos2 cells assessed as cell viability after 24 hrs by MTT assay. Format: functional, cell-based. The note with it: SAOS-2, 24 h. In short, it runs like this:
as §1
As to `C=C1[C@@H]2CC(=O)[C@H]3[C@]4(C)CCCC(C)(C)[C@H]4C[C@@H](O)[C@]3(C2)[C@@H]1O`, the concentration for half-maximal inhibition (IC50) was > 50 µM.

Test system in the next series: not listed separately
The series can be described thus: Cytotoxicity against human HL60 cells assessed as cell viability after 24 hrs by MTT assay. It is filed as functional, cell-based. Particulars: HL-60, 24 h. Put shortly: as §1
Consider `C=C1C(=O)[C@@]23CC[C@H]4[C@@](C)(CCC[C@@]4(C)C(=O)OCCN4CCN(C)CC4)[C@@H]2CC[C@]1(O)C3`, for which the half-maximal inhibitory concentration (IC50) is 3 µM.
Still for that read-out and setting: with `C=C1[C@@H]2CC(=O)[C@H]3[C@]4(C)CCCC(C)(C)[C@H]4C[C@@H](O)[C@]3(C2)[C@@H]1O` the figure was > 50 µM; with `C=C1C(=O)[C@@]23CC[C@H]4[C@@](C)(CCC[C@@]4(C)C(=O)O)[C@@H]2CC[C@]1(O)C3`, 7.9 µM.

Test system in a further series: not listed separately
The series can be described thus: Selectivity index, ratio of IC50 for human RWPE1 cells to IC50 for human PC3 cells. Format: functional.
Details: not given
As to `C=C1C(=O)[C@@]23CC[C@H]4[C@@](C)(CCC[C@@]4(C)C(=O)OCCN4CCN(C)CC4)[C@@H]2CC[C@]1(O)C3`, the “Ratio IC50” value is 3.6.
